{"source": "PubChem BioAssay AID2520", "about": "(Sanford-Burnham Center for Chemical Genomics, 2010)", "note": "Out of some 330,000 compounds screened, about 350 (0.11%) were called active. The full list was thinned out, with actives kept by preference. A number with no mark means an inactive call.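 How the source made its calls: active means activation more than six SD over the plate average, tested at 20 µM; inactive means the rest.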", "data": [{"molecular_target": "Apelin receptor (Homo sapiens) (UniProt P35414)", "sequence (P35414 whole entry, looked up)": "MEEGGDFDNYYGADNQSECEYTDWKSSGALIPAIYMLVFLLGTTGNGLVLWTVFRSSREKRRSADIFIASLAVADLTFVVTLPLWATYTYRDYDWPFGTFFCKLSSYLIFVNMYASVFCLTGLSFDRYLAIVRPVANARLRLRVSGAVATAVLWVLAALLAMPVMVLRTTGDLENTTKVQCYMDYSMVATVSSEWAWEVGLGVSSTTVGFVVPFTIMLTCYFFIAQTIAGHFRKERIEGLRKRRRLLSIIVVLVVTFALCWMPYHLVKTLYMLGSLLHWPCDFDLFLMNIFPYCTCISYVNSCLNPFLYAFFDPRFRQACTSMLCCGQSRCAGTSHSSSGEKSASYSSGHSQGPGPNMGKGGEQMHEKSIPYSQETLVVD", "assay": "APJ activation via beta-arrestin recruitment – CHO-K1 cells, PathHunter beta-arrestin, luminescence, primary screen (AID 2520);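 further: 0% = DMSO alone and 100% = apelin-13 at 10 nM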", "conditions": "at 20 µM, hits give high values, 0% DMSO wells, 100% apelin", "procedure,_shortened": "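Test system: CHO-K1 APJ beta-arrestin complementation cell line | Compound: Single test compound dose, 20 µM final, 1% DMSO | Incubation: Compound 90 min 25 °C, reagent 1 h | Measured by: beta-gal luminescence | Read-out basis: APJ–arrestin association signal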", "values": [{"smiles": "CCCCn1nnnc1NCc1cc(OC)c(OC)c(OC)c1", "activation": "-4.13%"}, {"smiles": "C=CCOc1ccc(C2/C(=C(\\O)c3c(C)[nH]c(C(=O)OC)c3C)C(=O)C(=O)N2CCN(C)C)cc1", "note": "(stereo not given)", "activation": "-0.14%"}, {"smiles": "O=C(Nc1cccc([N+](=O)[O-])c1)N1CCc2ccccc2C1", "activation": "-0.709%"}, {"smiles": "CCCCNC(=O)c1ccccc1NC(=O)C1=C(C)OCCS1", "activation": "0.515%"}, {"smiles": "NS(=O)(=O)c1ccc(CCNC(=O)COC(=O)COc2cccc(C(F)(F)F)c2)cc1", "activation": "-3.07%"}, {"smiles": "O=C(Nc1nnc(C2CC2)s1)C1=NN(C2CCS(=O)(=O)C2)C(=O)CC1", "note": "(stereo not given)", "activation": "-2.11%"}, {"smiles": "Cc1nc(N2CCOCC2)nc2c1CCCC2", "activation": "0.237%"}, {"smiles": "O=C1CCC(=O)N1c1ccc(NCCc2ccccc2F)c([N+](=O)[O-])c1", "activation": "-3.51%"}, {"smiles": "Cc1ccc(C(=O)C(C)OC(=O)Cc2n[nH]c(=O)c3ccccc23)cc1C", "note": "(stereo not given)", "activation": "6.72%"}, {"smiles": "COc1ccccc1Oc1ccc(N2CC(C(=O)OCC(=O)c3ccc(F)cc3)CC2=O)cc1", "note": "(stereo not given)", "activation": "-2.79%"}, {"smiles": "O=C(O)C1CCCN1S(=O)(=O)c1ccc(Br)cc1", "note": "(stereo not given)", "activation": "-2.7%"}, {"smiles": "O=C(N/N=C\\C1CC=CCC1)c1ccc(Br)o1", "note": "(stereo not given)", "activation": "8.95%"}, {"smiles": "COC(=O)c1ccc(NC(=O)CSc2nnc(C3CC3)n2C)cc1", "activation": "-3.11%"}, {"smiles": "Cc1ccc(NC(=O)CN(C)C(=O)c2cccc(S(=O)(=O)N3CCCC3)c2)cc1", "activation": "-1.65%"}, {"smiles": "O=S(=O)(/C=C/c1ccccc1)N1CCNCC1", "activation": "-1.77%"}, {"smiles": "O=C(C1CC(=O)N(C2CCCC2)C1)N1CCN(c2cccc(C(F)(F)F)c2)CC1", "note": "(stereo not given)", "activation": "5.77%"}, {"smiles": "Cc1cccc2cc(CN(Cc3cccs3)C(=S)NCc3ccco3)c(=O)[nH]c12", "activation": "-1.92%"}, {"smiles": "CCn1c(SCC(=O)NC2CC2)nnc1-c1ccncc1", "activation": "-8.09%"}, {"smiles": "CCOc1cc2[nH]c(=O)n(Cc3ccc(C(=O)NCCCN4CCCC4=O)cc3)c(=O)c2cc1OCC", "activation": "3.97%"}, {"smiles": "O=C(OCCN1C(=O)c2ccccc2C1=O)Oc1ccccc1", "activation": "-1.77%"}, {"smiles": "O=c1ccc(-c2ccc(S(=O)(=O)Nc3ccccc3)o2)n[nH]1", "activation": "2.43%"}, {"smiles": "CN(CC(=O)NCCc1ccc(S(N)(=O)=O)cc1)CC(=O)Nc1ccc(Cl)cc1", "activation": "-2.04%"}, {"smiles": "COc1ccc(CNS(=O)(=O)c2cc(-c3cc(C)no3)ccc2C(C)C)cc1", "activation": "0.556%"}, {"smiles": "Cc1ccc(S(=O)(=O)NCc2nc3ccccc3c(=O)n2N)cc1", "activation": "-0.607%"}, {"smiles": "CSc1nccc(NC(=O)c2ccc(C(C)(C)C)cc2)n1", "activation": "1.31%"}, {"smiles": "CCCCc1cc(=O)oc2c(C)c(OCC(=O)N3CCC(C(N)=O)CC3)ccc12", "activation": "-4.2%"}, {"smiles": "CN(C)c1nc2n(c(=O)n1)CCO2", "activation": "-2.79%"}, {"smiles": "Nc1nc(-c2sc3nc4c(cc3c2N)CCCC4)nc(N2CCOCC2)n1", "activation": "12.3% (active)"}, {"smiles": "CN1C(=O)c2ccccc2C(C(=O)NCCCN2CCCC2)C1c1c[nH]c2ccccc12", "note": "(stereo not given)", "activation": "-1.97%"}, {"smiles": "CN(CCC1CCOCC1)Cc1cn[nH]c1-c1ccc(-c2ccccc2)cc1", "activation": "-3.69%"}, {"smiles": "O=C(CSc1nc(Nc2ccccc2)nc(N2CCOCC2)n1)Nc1cc(Cl)ccc1O", "activation": "40.8% (active)"}, {"smiles": "NC(=O)CN1CCCC1c1ccc2c(c1)OCCO2", "note": "(stereo not given)", "activation": "0.777%"}, {"smiles": "O=[N+]([O-])c1ccccc1N/N=C1\\CCc2ccccc21", "activation": "-0.52%"}, {"smiles": "O=C(COc1ccc(Cl)cc1)NCCSc1ccccc1", "activation": "-1.87%"}, {"smiles": "O=C(COC(=O)C12CC3CC(CC(O)(C3)C1)C2)NC12CC3CC(CC(C3)C1)C2", "activation": "-1.34%"}, {"smiles": "COc1ccccc1CNC(=O)CN1CCC(n2cnc3cc(F)ccc32)CC1", "activation": "-0.106%"}, {"smiles": "CCc1ccc(CN2C(=O)c3ccccc3C2C(=O)NCC2CCCO2)cc1", "note": "(stereo not given)", "activation": "1.09%"}, {"smiles": "c1ccc(C2CCC(N3CCC(N4CCCCC4)CC3)CC2)cc1", "note": "(stereo not given)", "activation": "-3.04%"}, {"smiles": "Cc1ccsc1C(=O)OCC(=O)Nc1cccc(F)c1", "activation": "-4.87%"}, {"smiles": "COc1ccc(S(=O)(=O)N(CC(=O)NCc2ccco2)c2ccc(F)cc2)cc1", "activation": "-0.367%"}, {"smiles": "Cc1nn(C)cc1N1C(=O)c2cccc3c(N)ccc(c23)C1=O", "activation": "-0.917%"}, {"smiles": "Cc1ccc(NS(=O)(=O)c2ccc(-c3ccc(=O)[nH]n3)o2)c(C)c1", "activation": "2.4%"}, {"smiles": "COc1ccc(N2CCN(C(=O)c3ccccc3NC(=O)C3=C(C)OCCS3)CC2)cc1", "activation": "-4.76%"}, {"smiles": "CCn1c(CSCc2c(Cl)cccc2Cl)n[nH]c1=S", "activation": "-4.78%"}, {"smiles": "COc1ccc(N(CCC#N)S(=O)(=O)c2ccc(Cl)cc2)cc1", "activation": "-5.53%"}]}]}
